Measured values from ChEMBL document CHEMBL1124108, “Antihypertensive thiadiazoles. 2. Vasodilator activity of some 2-aryl-5-guanidino-1,3,4-thiadiazoles” (1988).

Columns and labels:
Rattus norvegicus [1] = experiment: Maximum percentage reduction in mean blood pressure and heart rate in metacorticoid (DOCA) hypertensive rats at a standard intraperitoneal dose of 100 mg/kg; assay type: functional
Rattus norvegicus [2] = species on record: Rattus norvegicus; experiment: Increase in diastolic blood pressure for 3 Htz electrical stimulation in the pithed rats; assay type: functional, Artery
How it was run: (§1)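 Male rats (200-300 g) were given drug or isotonic saline ip, in groups of five, 2 h before pithing (one reference agent 1 h before). Doses were 50 or 25 mg/kg, or 5 mg/kg for the reference agent. Rats were put under halothane, tracheally cannulated, pithed through the left orbit and ventilated with room air at 50 strokes/min. After iv tubocurarine (1 mg/kg), the whole sympathetic outflow was stimulated at 1, 3 or 6 Hz (0.5 ms, 20 V, 15 s). The rise in diastolic pressure was recorded in mmHg.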

Rattus norvegicus [3] = experiment: Increase in diastolic blood pressure for 0.03 ug/kg intravenous dosing of angiotensin in pithed rats; assay type: functional, Artery
How it was run: (§2)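 The pithed-rat preparation was used: male rats (200-300 g) got drug or isotonic saline ip in groups of five, 2 h beforehand (one reference agent 1 h). Doses were 50, 25 or 5 mg/kg. Rats were under halothane, cannulated, pithed and ventilated with room air. Noradrenaline (0.1-1.0 µg/kg) or angiotensin (0.03-0.3 µg/kg) was injected iv, and the increase in diastolic pressure was recorded in mmHg.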

Rattus norvegicus [4] = experiment: Increase in diastolic blood pressure for 1.0 ug/kg intravenous dosing of noradrenaline in pithed rats; assay type: functional, Artery; how it was run: as §2
Rattus norvegicus [5] = species on record: Rattus norvegicus; experiment: Increase in diastolic blood pressure for 6 Htz electrical stimulation in the pithed rats; assay type: functional, Artery; how it was run: as §1
Rattus norvegicus [6] = experiment: Increase in diastolic blood pressure for 0.1 ug/kg intravenous dosing of noradrenaline in pithed rats; assay type: functional, Artery; how it was run: as §2
Rattus norvegicus [7] = species on record: Rattus norvegicus; experiment: Increase in diastolic blood pressure for 1 Htz electrical stimulation in the pithed rats; assay type: functional, Artery; how it was run: as §1
Rattus norvegicus [8] = experiment: Increase in diastolic blood pressure for 0.1 ug/kg intravenous dosing of angiotensin in pithed rats; assay type: functional, Artery; how it was run: as §2
Rattus norvegicus [9] = experiment: Increase in diastolic blood pressure for 0.3 ug/kg intravenous dosing of angiotensin in pithed rats; assay type: functional, Artery; how it was run: as §2
Rattus norvegicus [10] = experiment: Increase in diastolic blood pressure for 0.3 ug/kg intravenous dosing of noradrenaline in pithed rats; assay type: functional, Artery; how it was run: as §2
Rattus norvegicus [11] = experiment: Increase in diastolic blood pressure at 0.03 ug/kg intravenous dosing of angiotensin in pithed rats; assay type: functional, Artery; how it was run: as §2
Rattus norvegicus [12] = experiment: Summation of percentage reductions, compared to pretreatment controls, in MABP of DOCA hypertensive rats at 1,2,3,5,8 hr after the 100 mg/kg oral dose.; assay type: functional
How it was run: (§3)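 DOCA hypertensive rats (n = 5) were dosed orally. MABP (diastolic + one-third pulse pressure) was read before dosing and at 1, 2, 3, 5 and 8 h. The value is the sum of the % reductions from pretreatment control over these five time points.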

Rattus norvegicus [13] = experiment: Increase in diastolic blood pressure at 1.0 ug/kg intravenous dosing of noradrenaline in pithed rats; assay type: functional, Artery; how it was run: as §2
Rattus norvegicus [14] = experiment: Maximum percentage reduction in mean arterial blood pressure in metacorticoid (DOCA) hypertensive rats at a standard oral dose of 50 mg/kg; assay type: functional
How it was run: (§4)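 Rats were DOCA hypertensive. For oral dosing, food was withdrawn 18 h before; rats dosed ip were not starved. The vehicle was isotonic saline. Pressure was recorded by transducer under minimal restraint: twice before dosing, then at 1, 2, 3, 5 and 22 h. MABP was taken as diastolic + one-third pulse pressure. The value is the maximum % fall from the mean of the two pretreatment readings, n = 3-5.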

Rattus norvegicus [15] = species on record: Rattus norvegicus; experiment: Increase in diastolic blood pressure at 6 Htz electrical stimulation in the pithed rats; assay type: functional, Artery; how it was run: as §1
Rattus norvegicus [16] = experiment: Increase in diastolic blood pressure at 0.3 ug/kg intravenous dosing of angiotensin in pithed rats; assay type: functional, Artery; how it was run: as §2
Rattus norvegicus [17] = experiment: Increase in diastolic blood pressure at 0.3 ug/kg intravenous dosing of noradrenaline in pithed rats; assay type: functional, Artery; how it was run: as §2
Rattus norvegicus [18] = experiment: Increase in diastolic blood pressure at 0.1 ug/kg intravenous dosing of noradrenaline in pithed rats; assay type: functional, Artery; how it was run: as §2
Rattus norvegicus [19] = species on record: Rattus norvegicus; experiment: Increase in diastolic blood pressure at 1 Htz electrical stimulation in the pithed rats; assay type: functional, Artery; how it was run: as §1
Rattus norvegicus [20] = experiment: Maximum percentage reduction in mean arterial blood pressure in metacorticoid (DOCA) hypertensive rats at a standard oral dose of 100 mg/kg; assay type: functional; how it was run: as §4
Rattus norvegicus [21] = experiment: Summation of percentage reductions, compared to pretreatment controls, in MABP of DOCA hypertensive rats at 1,2,3,5,8 hr after the 50 mg/kg oral dose.; assay type: functional; how it was run: as §3
Rattus norvegicus [22] = species on record: Rattus norvegicus; experiment: Increase in diastolic blood pressure at 3 Htz electrical stimulation in the pithed rats; assay type: functional, Artery; how it was run: as §1
Rattus norvegicus [23] = experiment: Increase in diastolic blood pressure at 0.1 ug/kg intravenous dosing of angiotensin in pithed rats; assay type: functional, Artery; how it was run: as §2
Rattus norvegicus [24] = experiment: Maximum percentage reduction in mean blood pressure in metacorticoid (DOCA) hypertensive rats at a standard intraperitoneal dose of 100 mg/kg; assay type: functional; how it was run: as §4
Rattus norvegicus [25] = experiment: Increase in diastolic blood pressure at r 0.3 ug/kg intravenous dosing of noradrenaline in pithed rats; assay type: functional, Artery; how it was run: as §2
Rattus norvegicus [26] = experiment: Maximum percentage reduction in mean blood pressure in metacorticoid (DOCA) hypertensive rats at a standard oral dose of 50 mg/kg; assay type: functional; how it was run: as §4
Rattus norvegicus [27] = experiment: Maximum percentage reduction in mean blood pressure in metacorticoid (DOCA) hypertensive rats at a standard oral dose of 100 mg/kg; assay type: functional; how it was run: as §4
Rattus norvegicus [28] = experiment: Maximum percentage reduction in mean blood pressure in metacorticoid (DOCA) hypertensive rats at a standard oral dose of 10 mg/kg; assay type: functional; how it was run: as §4

COc1ccc(-c2nnc(N=C(N)N)s2)cc1.Cl
Reduction (Rattus norvegicus [1]): 28%

NNc1nncc2ccccc12 [HYDRALAZINE]
Increase in blood pressure (Rattus norvegicus [2]): 42 mmHg
Increase in blood pressure (Rattus norvegicus [3]): 8 mmHg
Increase in blood pressure (Rattus norvegicus [4]): 28 mmHg
Increase in blood pressure (Rattus norvegicus [5]): 54 mmHg
Increase in blood pressure (Rattus norvegicus [6]): 8 mmHg
Increase in blood pressure (Rattus norvegicus [7]): 28 mmHg
Increase in blood pressure (Rattus norvegicus [8]): 21 mmHg
Increase in blood pressure (Rattus norvegicus [9]): 38 mmHg
Increase in blood pressure (Rattus norvegicus [10]): 15 mmHg

Cc1ccccc1-c1nnc(N=C(N)N)s1.Cl
Increase in blood pressure (Rattus norvegicus [11]): 2 mmHg
Summation MABP (Rattus norvegicus [12]): 167
Increase in blood pressure (Rattus norvegicus [13]): 39 mmHg
Reduction (Rattus norvegicus [14]): 36%
Increase in blood pressure (Rattus norvegicus [15]): 35 mmHg
Increase in blood pressure (Rattus norvegicus [16]): 22 mmHg
Increase in blood pressure (Rattus norvegicus [17]): 23 mmHg
Increase in blood pressure (Rattus norvegicus [18]): 12 mmHg
Increase in blood pressure (Rattus norvegicus [19]): 13 mmHg
Reduction (Rattus norvegicus [20]): 41%
Summation MABP (Rattus norvegicus [21]): 115
Increase in blood pressure (Rattus norvegicus [22]): 29 mmHg
Increase in blood pressure (Rattus norvegicus [23]): 9 mmHg

Cl.N=C(N)Nc1nnc(-c2ccc(Cl)cc2)s1
Reduction (Rattus norvegicus [24]): 18%

Cc1ccccc1-c1nnc(NC2=NCCN2)s1.Cl
Increase in blood pressure (Rattus norvegicus [11]): 15 mmHg
Summation MABP (Rattus norvegicus [12]): 194
Increase in blood pressure (Rattus norvegicus [13]): 44 mmHg
Reduction (Rattus norvegicus [14]): 28%
Increase in blood pressure (Rattus norvegicus [15]): 45 mmHg
Increase in blood pressure (Rattus norvegicus [16]): 43 mmHg
Increase in blood pressure (Rattus norvegicus [18]): 10 mmHg
Increase in blood pressure (Rattus norvegicus [19]): 17 mmHg
Reduction (Rattus norvegicus [20]): 43%
Summation MABP (Rattus norvegicus [21]): 117
Increase in blood pressure (Rattus norvegicus [25]): 21 mmHg
Increase in blood pressure (Rattus norvegicus [22]): 34 mmHg
Increase in blood pressure (Rattus norvegicus [23]): 27 mmHg

Cl.N=C(N)Nc1nnc(-c2ccccc2Br)s1
Increase in blood pressure (Rattus norvegicus [2]): 31 mmHg
Increase in blood pressure (Rattus norvegicus [3]): 3 mmHg
Increase in blood pressure (Rattus norvegicus [4]): 50 mmHg
Increase in blood pressure (Rattus norvegicus [5]): 38 mmHg
Increase in blood pressure (Rattus norvegicus [6]): 13 mmHg
Increase in blood pressure (Rattus norvegicus [7]): 17 mmHg
Increase in blood pressure (Rattus norvegicus [8]): 7 mmHg
Reduction (Rattus norvegicus [26]): 29%
Increase in blood pressure (Rattus norvegicus [9]): 17 mmHg
Reduction (Rattus norvegicus [27]): 41%
Increase in blood pressure (Rattus norvegicus [10]): 27 mmHg

N=C(N)Nc1nnc(-c2c(Cl)cccc2Cl)s1
Reduction (Rattus norvegicus [1]): 34%

COCC/N=C(/N)Nc1nnc(-c2ccccc2C)s1.Cl
Summation MABP (Rattus norvegicus [12]): 157
Increase in blood pressure (Rattus norvegicus [2]): 52 mmHg
Increase in blood pressure (Rattus norvegicus [3]): 14 mmHg
Increase in blood pressure (Rattus norvegicus [4]): 45 mmHg
Summation MABP (Rattus norvegicus [21]): 113
Increase in blood pressure (Rattus norvegicus [5]): 65 mmHg
Increase in blood pressure (Rattus norvegicus [6]): 13 mmHg
Increase in blood pressure (Rattus norvegicus [7]): 30 mmHg
Increase in blood pressure (Rattus norvegicus [8]): 28 mmHg
Reduction (Rattus norvegicus [26]): 29%
Increase in blood pressure (Rattus norvegicus [9]): 44 mmHg
Reduction (Rattus norvegicus [27]): 37%
Increase in blood pressure (Rattus norvegicus [10]): 25 mmHg

Nc1cc(N2CCCCC2)nc(N)[n+]1[O-] [MINOXIDIL]
Reduction (Rattus norvegicus [28]): 42%

CCCC/N=C(/N)Nc1nnc(-c2ccccc2C)s1.Cl
Summation MABP (Rattus norvegicus [12]): 159
Reduction (Rattus norvegicus [14]): 31%
Increase in blood pressure (Rattus norvegicus [17]): 42 mmHg
Reduction (Rattus norvegicus [20]): 39%
Summation MABP (Rattus norvegicus [21]): 126
Increase in blood pressure (Rattus norvegicus [22]): 20 mmHg
Increase in blood pressure (Rattus norvegicus [23]): 23 mmHg
